Reference: ChEMBL document CHEMBL1126899, “Nonpeptide angiotensin II antagonists derived from 1H-pyrazole-5-carboxylates and 4-aryl-1H-imidazole-5-carboxylates” (J Med Chem, 1993)
Calls of active or inactive are those of the source. No cut-off for these calls is given here.

Key:
[1] = target: T1, Type-1 angiotensin II receptor (Oryctolagus cuniculus, UniProt P34976); experiment: Evaluation of Angiotensin II antagonistic activity by displacement of [125I]-Sar Ile-AII at the rabbit aorta Angiotensin II receptor, type 1; type: tissue-based
T1 sequence (P34976 whole entry): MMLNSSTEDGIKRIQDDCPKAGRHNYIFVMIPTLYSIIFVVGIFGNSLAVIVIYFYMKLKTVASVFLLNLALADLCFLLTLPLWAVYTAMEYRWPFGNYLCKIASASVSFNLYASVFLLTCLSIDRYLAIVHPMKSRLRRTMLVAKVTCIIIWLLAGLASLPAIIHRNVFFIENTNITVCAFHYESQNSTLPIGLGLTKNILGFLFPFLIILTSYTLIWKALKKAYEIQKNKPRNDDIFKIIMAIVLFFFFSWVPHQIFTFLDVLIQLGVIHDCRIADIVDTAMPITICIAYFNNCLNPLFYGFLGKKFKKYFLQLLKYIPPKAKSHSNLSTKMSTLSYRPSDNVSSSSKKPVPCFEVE
Procedure, shortened: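 Rabbit aorta membranes, run without BSA. Competition against [¹²⁵I]Sar¹Ile⁸-AII, in duplicate tubes. Some values are means of two or more separate assays. Standard error is estimated at <30% of the mean.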

Rattus norvegicus [2] = experiment: Peak percent inhibition of Angiotensin II pressor response in conscious, normotensive rats at 3 mg/kg iv (no. of animals treated); type: functional
Procedure, shortened: (§1)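 Male Sprague-Dawley rats (300–400 g), conscious, catheterized for iv dosing and for arterial pressure and heart rate. Compound given iv or po; PEG 400 vehicle in some oral cases. AII 0.1 μg/kg iv boluses at set intervals afterward. % inhibition of the MAP rise was calculated at each time point, and the peak was taken. Averaged from at least two rats unless noted.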

Rattus norvegicus [3] = experiment: Time to produce onset of action for inhibition of pressor response in conscious, normotensive rats at 3 mg/kg iv (no. of animals treated); type: functional
Procedure, shortened: (§2)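 Conscious male Sprague-Dawley rats (300–400 g), instrumented for iv dosing and arterial pressure. A single iv or po bolus of compound (PEG 400 for some oral doses), then repeated AII challenges at 0.1 μg/kg iv. […] Averaged from at least two rats unless noted.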

Rattus norvegicus [4] = experiment: Time to produce onset of action for inhibition of Angiotensin II pressor response in conscious, normotensive rats at 0.1 mg/kg iv; type: functional; procedure, shortened: as §2
Rattus norvegicus [5] = experiment: Time to produce onset of action for inhibition of Angiotensin II pressor response in conscious, normotensive rats at 1 mg/kg po; type: functional; procedure, shortened: as §2
Rattus norvegicus [6] = experiment: Peak percent inhibition of Angiotensin II pressor response in conscious, normotensive rats at 0.3 mg/kg po(no. of animals treated); type: functional; procedure, shortened: as §1
Rattus norvegicus [7] = experiment: Peak percent inhibition of Angiotensin II pressor response in conscious, normotensive rats at 1 mg/kg po; type: functional; procedure, shortened: as §1
Rattus norvegicus [8] = experiment: Peak percent inhibition of Angiotensin II pressor response in conscious, normotensive rats at 0.1 mg/kg iv; type: functional; procedure, shortened: as §1
Rattus norvegicus [9] = experiment: Time to produce onset of action for inhibition of Angiotensin II pressor response in conscious, normotensive rats at 0.3 mg/kg po; type: functional; procedure, shortened: as §2
Rattus norvegicus [10] = experiment: Time to produce onset of action for inhibition of Angiotensin II pressor response in conscious, normotensive rats at 0.1 mg/kg po; type: functional; procedure, shortened: as §2
Rattus norvegicus [11] = experiment: Peak percent inhibition of Angiotensin II pressor response in conscious, normotensive rats at 0.3 mg/kg po; type: functional; procedure, shortened: as §1
Rattus norvegicus [12] = experiment: Peak percent inhibition of Angiotensin II pressor response in conscious, normotensive rats at 0.3 mg/kg iv; type: functional; procedure, shortened: as §1
Rattus norvegicus [13] = experiment: Time to produce onset of action for inhibition of Angiotensin II pressor response in conscious, normotensive rats at 0.3 mg/kg iv; type: functional; procedure, shortened: as §2
Rattus norvegicus [14] = experiment: Peak percent inhibition of Angiotensin II pressor response in conscious, normotensive rats at 0.1 mg/kg po; type: functional; procedure, shortened: as §1
Rattus norvegicus [15] = experiment: Time to produce onset of action for inhibition of pressor response in conscious, normotensive rats at 0.3 mg/kg po (no. of animals treated); type: functional; procedure, shortened: as §2
Rattus norvegicus [16] = experiment: Peak percent inhibition of Angiotensin II pressor response in conscious, normotensive rats at 0.1 mg/kg iv (no. of animals treated); type: functional; procedure, shortened: as §1
Rattus norvegicus [17] = experiment: Time to produce onset of action for inhibition of pressor response in conscious, normotensive rats at 0.1 mg/kg iv (no. of animals treated); type: functional; procedure, shortened: as §2
Rattus norvegicus [18] = experiment: Time to produce onset of action for inhibition of Angiotensin II pressor response in conscious, normotensive rats at 0..3 mg/kg iv; type: functional; procedure, shortened: as §2
Rattus norvegicus [19] = experiment: Time to produce onset of action for inhibition of Angiotensin II pressor response in conscious, normotensive rats 1 at mg/kg iv; type: functional; procedure, shortened: as §2
Rattus norvegicus [20] = experiment: Peak percent inhibition of Angiotensin II pressor response in conscious, normotensive rats 1 at mg/kg iv; type: functional; procedure, shortened: as §1
Rattus norvegicus [21] = experiment: Time to produce onset of action for inhibition of pressor response in conscious, normotensive rats 0.3 mg/kg po (no. of animals treated); type: functional; procedure, shortened: as §2
Rattus norvegicus [22] = experiment: Time to produce onset of action for inhibition of pressor response in conscious, normotensive rats at 1 mg/kg iv (no. of animals treated); type: functional; procedure, shortened: as §2
Rattus norvegicus [23] = experiment: Time to produce onset of action for inhibition of pressor response in conscious, normotensive rats at 3 mg/kg po (no. of animals treated); type: functional; procedure, shortened: as §2
Rattus norvegicus [24] = experiment: Peak percent inhibition of Angiotensin II pressor response in conscious, normotensive rats at 0.3 mg/kg po (no. of animals treated); type: functional; procedure, shortened: as §1
Rattus norvegicus [25] = experiment: Time to produce onset of action for inhibition of pressor response in conscious, normotensive rats at 0.3 mg/kg iv (no. of animals treated); type: functional; procedure, shortened: as §2
Rattus norvegicus [26] = experiment: Peak percent inhibition of Angiotensin II pressor response in conscious, normotensive rats at 1 mg/kg iv (no. of animals treated); type: functional; procedure, shortened: as §1
Rattus norvegicus [27] = experiment: Peak percent inhibition of Angiotensin II pressor response in conscious, normotensive rats at 0.3 mg/kg iv (no. of animals treated); type: functional; procedure, shortened: as §1
Rattus norvegicus [28] = experiment: Peak percent inhibition of Angiotensin II pressor response in conscious, normotensive rats at 3 mg/kg po (no. of animals treated); type: functional; procedure, shortened: as §1
Rattus norvegicus [29] = experiment: Peak percent inhibition of Angiotensin II pressor response in conscious, normotensive rats at 1 mg/kg po (no. of animals treated); type: functional; procedure, shortened: as §1
Rattus norvegicus [30] = experiment: Time to produce onset of action for inhibition of pressor response in conscious, normotensive rats at 1 mg/kg po (no. of animals treated); type: functional; procedure, shortened: as §2
Rattus norvegicus [31] = experiment: Peak percent inhibition of Angiotensin II pressor response in conscious, normotensive rats at 1 mg/kg iv; type: functional; procedure, shortened: as §1
Rattus norvegicus [32] = experiment: Time to produce onset of action for inhibition of Angiotensin II pressor response in conscious, normotensive rats at 1 mg/kg iv; Not active; type: functional, organism-based; design: dose 1 mg/kg; procedure, shortened: as §2

Compound: CCCCc1nc(-c2ccccc2)c(C(=O)O)n1Cc1ccc(-c2ccccc2-c2nn[nH]n2)cc1
- IC50 [1]: 2.1 nM
- inhibition in vivo at 3 mg/kg (Rattus norvegicus [2]): 100%
- Duration (Rattus norvegicus [3]): >24 h

Compound: CCCCc1nn(Cc2ccccc2)c(C(=O)O)c1Cc1ccc(-c2ccccc2-c2nn[nH]n2)cc1
- Duration (Rattus norvegicus [4]): >5 h
- Duration (Rattus norvegicus [5]): >24 h
- IC50 [1]: 0.2 nM
- inhibition in vivo at 0.3 mg/kg (Rattus norvegicus [6]): 75%
- inhibition in vivo at 1 mg/kg (Rattus norvegicus [7]): 100%
- inhibition in vivo at 0.1 mg/kg (Rattus norvegicus [8]): 68%
- Duration (Rattus norvegicus [9]): >3 h

Compound: CCCc1nn(CC(F)(F)F)c(C(=O)O)c1Cc1ccc(-c2ccccc2-c2nn[nH]n2)cc1
- Duration (Rattus norvegicus [4]): ~5 h
- Duration (Rattus norvegicus [5]): >23 h
- Duration (Rattus norvegicus [10]): ~2 h
- IC50 [1]: 1.6 nM
- inhibition in vivo at 0.3 mg/kg (Rattus norvegicus [11]): 66%
- inhibition in vivo at 1 mg/kg (Rattus norvegicus [7]): 75%
- inhibition in vivo at 0.3 mg/kg (Rattus norvegicus [12]): 93%
- inhibition in vivo at 0.1 mg/kg (Rattus norvegicus [8]): 62%
- Duration (Rattus norvegicus [9]): >3 h
- Duration (Rattus norvegicus [13]): >24 h
- inhibition in vivo at 0.1 mg/kg (Rattus norvegicus [14]): 54%

Compound: CCCCc1nc(-c2ccccc2Cl)c(C(=O)O)n1Cc1ccc(-c2ccccc2-c2nn[nH]n2)cc1
- Duration (Rattus norvegicus [15]): 0.4 h
- IC50 [1]: 0.55 nM
- inhibition in vivo at 0.3 mg/kg (Rattus norvegicus [6]): 50%
- inhibition in vivo at 0.1 mg/kg (Rattus norvegicus [16]): 88%
- Duration (Rattus norvegicus [17]): >6 h

Compound: CCCc1nn(Cc2ccccc2)c(C(=O)O)c1Cc1ccc(-c2ccccc2-c2nn[nH]n2)cc1
- Duration (Rattus norvegicus [5]): >23 h
- IC50 [1]: 0.42 nM
- inhibition in vivo at 0.3 mg/kg (Rattus norvegicus [11]): 82%
- Duration (Rattus norvegicus [18]): >24 h
- inhibition in vivo at 1 mg/kg (Rattus norvegicus [7]): 100%
- inhibition in vivo at 0.3 mg/kg (Rattus norvegicus [12]): 95%
- Duration (Rattus norvegicus [9]): >4 h

Compound: CCCCc1nn(-c2ccccc2)c(C(=O)O)c1Cc1ccc(-c2ccccc2-c2nn[nH]n2)cc1
- IC50 [1]: 2.9 nM
- Duration (Rattus norvegicus [19]): >6 h
- Inhibition (Rattus norvegicus [20]): 96%

Compound: CCCCc1nc(Cl)c(CO)n1Cc1ccc(-c2ccccc2-c2nnn[nH]2)cc1 [LOSARTAN]
- Duration (Rattus norvegicus [21]): >3.5 h
- Duration (Rattus norvegicus [22]): >6 h
- Duration (Rattus norvegicus [23]): >4.5 h
- inhibition in vivo at 0.3 mg/kg (Rattus norvegicus [24]): 36%
- Duration (Rattus norvegicus [25]): 5.5 h
- inhibition in vivo at 1 mg/kg (Rattus norvegicus [26]): 78%
- inhibition in vivo at 0.3 mg/kg (Rattus norvegicus [27]): 52%
- inhibition in vivo at 3 mg/kg (Rattus norvegicus [28]): 94%

Compound: CCCCc1nc(Cl)c(C(=O)O)n1Cc1ccc(-c2ccccc2-c2nn[nH]n2)cc1 [CARBOXYLIC ACID METABOLITE]
- Duration (Rattus norvegicus [15]): 2.8 h
- inhibition in vivo at 1 mg/kg (Rattus norvegicus [29]): 72%
- inhibition in vivo at 0.1 mg/kg (Rattus norvegicus [16]): 63%
- Duration (Rattus norvegicus [30]): >7 h
- inhibition in vivo at 0.3 mg/kg (Rattus norvegicus [24]): 63%
- Duration (Rattus norvegicus [25]): >29 h
- Duration (Rattus norvegicus [17]): ~4 h
- inhibition in vivo at 0.3 mg/kg (Rattus norvegicus [27]): 100%

Compound: CCCCc1nn(-c2c(Cl)cccc2Cl)c(C(=O)OCC)c1Cc1ccc(-c2ccccc2-c2nn[nH]n2)cc1
- inhibition in vivo at 1 mg/kg (Rattus norvegicus [31]): 16%
- Duration (Rattus norvegicus [32]): inactive

Compound: CCCCc1n[nH]c(C(=O)O)c1Cc1ccc(-c2ccccc2-c2nn[nH]n2)cc1
- IC50 [1]: 2 nM
- Duration (Rattus norvegicus [22]): >6 h
- inhibition in vivo at 1 mg/kg (Rattus norvegicus [26]): 94%
